Screening data deposited in PubChem by The Scripps Research Institute Molecular Screening Center.
An excerpt weighted towards active compounds, which were near 1.9% of everything screened.
PLC-beta3 inh: PLC-beta3 (human) inhibition, primary screen; Q01970; Purified PLC-beta3, fluorogenic substrate, fluorescence; inhibition, % at 12.2 µM; AID 720704; actives 0.18% (n = 370,000); in the data active = inhibition above about 11%;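 also: 0% = median of compound wells on plate and 100% = full blocker control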
PLC-gamma1 inh: inhibitors of human phospholipase C gamma1. P19174. purified PLC-gamma1, fluorogenic substrate, fluorescence. inhibition, % at 12.2 µM. actives 0.84% (n = 370,000); in the data active = inhibition above about 9.5%
Tb MetRS inh: Trypanosoma brucei MetRS inhibition. purified T. brucei MetRS, ATP depletion, Kinase-Glo luminescence. inhibition, % at 11.9 µM. actives 0.4% (n = 360,000). AID 624268;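 active = inhibition above a per-plate cutoff of the control wells' mean inhibition plus 3 SD, cut at about 5.5% in these data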;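 also: 0% = DMSO wells median and 100% = median of wells with control inhibitor compound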
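Assay system: T. brucei methionyl-tRNA synthetase, purified | Medium: HEPES buffer with MgCl2, KCl, DTT, spermine, BSA, pyrophosphatase | Compound: 11.9 µM single point | Incubation: 15 min enzyme-compound preincubation, 2 h reaction, 10 min detection, 25 °C | Measured by: Kinase-Glo luciferase luminescence reporting remaining unconsumed ATP | Measure: % inhibition normalized to control-well medians | Replication: Singlicate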
HGIII-sPLA2 inh: Blocks human group III sPLA2 activity; QFRET BODIPY PC-A2 liposome hydrolysis, fluorescence; inhibition, % at 12.2 µM; actives 0.56% (n = 370,000); AID 743126; Q9NZ20;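 active = inhibition above mean plus 3 SD of compounds lying within the high and low control bounds, cut at about 19% in these data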;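 also: 0% = median of test compound wells and 100% = no enzyme DMSO wells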
The depositor's hits bear a star; . = no result given; ! = not active in a repeat.

SMILES	PLC-beta3 inh	PLC-gamma1 inh	Tb MetRS inh	HGIII-sPLA2 inh
Cc1nc2ccc(NC(=O)c3ccc(F)cc3Cl)cc2c(=O)[nH]1	-14	-8	.	6
C/C(CC(=O)Nc1ccc(Cl)c(C(F)(F)F)c1)=N\NC(=O)c1cccc(O)c1	3	5	0	-26
Cc1ccc(NC(=O)COC(=O)C2CCN(c3ccc(C(F)(F)F)cn3)CC2)cc1C	0	-2	0	-1
CC(=O)C1CCC2C3CC=C4CC(SC(=N)N)CCC4(C)C3CCC12C (stereo not given)	-1	5	0	37*
O=C(O)c1ccccc1NS(=O)(=O)c1cccc2cccnc12	11*	8	-1	-6
CC(=O)Nc1nc2ccccc2n1CCN(C)C	13*	3	-2	1
O=C(Nc1cccc(C(=O)O)c1)/C(=C/c1cccc([N+](=O)[O-])c1)NC(=O)c1cccc(Br)c1	-4	2	5	-11
COc1cccc(CNC(=O)[C@H]2CCCN2C(=O)C2CCCN2C(=O)c2ccc(OC)c(F)c2)c1 (stereo not given in full)	-4	1	.	7
Cc1cc(C)cc(NC(=O)NC2CCN(S(=O)(=O)c3ccc(F)cc3)CC2)c1	2	5	.	-1
O=C(O)c1cc(O)c2c(c1)[C@@H]([C@H]1c3cc(C(=O)O)cc(O)c3C(=O)c3c(O[C@@H]4O[C@H](CO)[C@@H](O)[C@H](O)[C@H]4O)cccc31)c1cccc(OC3O[C@H](CO)[C@@H](O)[C@H](O)[C@H]3O)c1C2=O (stereo not given in full)	12*	7	1	17
Cc1cc2c(c(=O)n1C1CC1)C(c1cccc(Cl)c1)C(C#N)=C(N)O2 (stereo not given)	2	-1	63*	3
CN1CCN(c2ccccc2NC(=O)c2ccc([N+](=O)[O-])o2)CC1	.	.	-1	.
COc1ccc(C2O[C@@H](C)[C@@H]3C(=O)N4CCc5c([nH]c6ccccc56)[C@@H]4C[C@@H]3N2C)cc1 (stereo not given in full)	-106	-78	.	-2
O=C(NCC1CCN(Cc2ccc(F)cc2)CC1)C1CCCN(c2ncnc3c2nc2n3CCCCC2)C1 (stereo not given)	-5	-1	0	-8
CCCCCCSc1cc(C)nc2ncnn12	0	-3	2	14
Cc1c(C2Nc3ccccc3NC3=C2C(=O)CC(C)(C)C3)cnn1C (stereo not given)	-253	-220	0	-24
CCOC(=O)[C@]12CCCCC/C=C\1N(CCc1ccc(Cl)cc1)C(=O)[C@H]2CC(=O)N1CCN(C(=O)c2ccco2)CC1	-1	1	.	-9
COC1=CC(=O)c2c(ccc3ncnc(N)c23)C1=O	-4	13*	2	-12
COc1ccc(NC(=O)COc2ccc(CNCCCN3CCOCC3)cc2OC)cc1	6	10*	0	0
O=C(NCCc1ccccc1)c1cc2sccc2n1Cc1ccccc1	4	10*	0	-4
CC(C)C[C@@H](CSc1ccccc1)N1CCN(C)CCC1=O	7	9.7*	0	1
C=CCN1[C@@H](CC(C)C)COc2cccc(N3CCSCC3)c2S1(=O)=O	1	0	.	5
CC(=O)Nc1ccc(S(=O)(=O)NCCSCc2ccc(Cl)cc2Cl)cc1	3	3	13*	-50
CN(C)c1nc(N(C)C)nc(N(C)C)n1	2	9.6*	1	13
O=C(CSc1nc(-c2ccccc2)nn1C(=O)c1ccccc1)Nc1cccc([N+](=O)[O-])c1	2	-3	18*	-25
SMILES	PLC-beta3 inh	PLC-gamma1 inh	Tb MetRS inh	HGIII-sPLA2 inh
O=C1N/C(=C\c2ccc(O)cc2)C(=O)c2ccccc21	.	.	7.8*	.
O=C(CC1C(=O)Nc2ccccc2N1CC(=O)N1CCCC1)Nc1ccc(Br)cc1 (stereo not given)	-56	-38	19*	-13
C[C@@H](Oc1ccccc1)c1nnn(Cc2ccccc2)c1-c1c([C@@H](C)Oc2ccccc2)nnn1Cc1ccccc1	3	16*	.	-7
N#Cc1ccc(CSc2nc3sc4c(c3c(=O)n2-c2ccc(Br)cc2)CCCC4)cc1	-5	2	.	14
COC(=O)[C@]1(C#N)CC(=O)N(c2ccccc2)[C@@H]1c1ccccc1	-1	-1	.	-1
Cc1ccc(NC(=S)c2nc3ccccc3[nH]2)c(C)c1	2	6	0	31*
Cc1ccccc1OCC(O)CNC1CCC(NCC(O)COc2ccccc2C)CC1 (stereo not given)	7	16*	-1	-16
Cc1cc(N2CCC[C@@H]2C)nc2ccccc12	-8	6	.	15
CC(C)(C)c1ccc(S(=O)(=O)N(CCCN2CCOCC2)Cc2cccs2)cc1	5	10*!	-1	-7
Cc1ccc(-n2c(COc3ccccc3)nnc2SCC(=O)Nc2ccc3c(c2)OCO3)cc1	0	3	.	-25
CCOC(=O)Cc1csc(SCC(=O)Nc2cccc(C#N)c2)n1	1	-4	0	-5
O=C1CC(c2ccc3c(c2)OCO3)C2=C(CCCC2=O)N1 (stereo not given)	3	10*	-1	3
